From ChEMBL document CHEMBL2163220 (J Med Chem, 2012)
Numbering of substitutions follows the chain as printed. The source made the active and inactive calls. The calls are words filed in the database; no cut-off is given here.

How the values were obtained:
[1] = biological target: T1, Androgen receptor (Homo sapiens) (UniProt P10275); assay: Agonist activity at androgen receptor expressed in human PC3 cells assessed as stimulation of receptor transactivation at 0.1 to 1 uM by luciferase reporter gene assay; assay type: functional, cell-based; details: PC-3
T1 sequence (whole entry): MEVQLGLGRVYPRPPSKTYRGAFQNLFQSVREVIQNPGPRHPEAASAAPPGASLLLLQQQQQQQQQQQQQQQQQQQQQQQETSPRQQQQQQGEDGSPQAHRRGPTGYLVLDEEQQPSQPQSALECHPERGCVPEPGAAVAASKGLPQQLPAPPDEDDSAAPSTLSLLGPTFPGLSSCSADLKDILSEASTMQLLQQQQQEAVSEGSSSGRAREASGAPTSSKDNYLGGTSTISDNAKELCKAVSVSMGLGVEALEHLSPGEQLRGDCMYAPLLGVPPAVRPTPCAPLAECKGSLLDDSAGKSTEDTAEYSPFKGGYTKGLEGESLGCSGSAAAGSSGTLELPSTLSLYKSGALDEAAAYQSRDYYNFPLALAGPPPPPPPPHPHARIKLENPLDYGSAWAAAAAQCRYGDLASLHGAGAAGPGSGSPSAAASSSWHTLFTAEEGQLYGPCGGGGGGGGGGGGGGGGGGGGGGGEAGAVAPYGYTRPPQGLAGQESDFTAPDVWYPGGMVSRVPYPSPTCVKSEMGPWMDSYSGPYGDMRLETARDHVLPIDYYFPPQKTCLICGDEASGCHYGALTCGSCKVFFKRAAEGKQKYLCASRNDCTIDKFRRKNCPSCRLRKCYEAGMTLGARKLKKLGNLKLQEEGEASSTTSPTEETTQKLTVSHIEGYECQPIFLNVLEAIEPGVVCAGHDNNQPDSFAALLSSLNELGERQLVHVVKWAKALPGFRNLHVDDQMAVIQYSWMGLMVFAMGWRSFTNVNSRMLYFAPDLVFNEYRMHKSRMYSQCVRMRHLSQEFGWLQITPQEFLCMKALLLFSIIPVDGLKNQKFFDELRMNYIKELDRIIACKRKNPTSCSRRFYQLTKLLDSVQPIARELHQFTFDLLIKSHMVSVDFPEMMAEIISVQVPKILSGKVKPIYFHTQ
Summary of the method: (§1)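 Full-length wild-type or mutant AR plasmid transiently transfected into PC-3 cells with MMTV-luc and Renilla luciferase reporters. Cells treated with DMSO vehicle or compound at 0.1 and 1 μM, alone or with 0.1 nM DHT. Luciferase read as relative luciferase units. Run in triplicate.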

[2] = test system: T2, Androgen receptor (Homo sapiens), P10275 [W742C]; assay: Antagonist activity at androgen receptor W741C mutant expressed in human PC3 cells assessed as reduction in DHT-induced receptor transactivation at 0.1 to 1 uM by luciferase reporter gene assay; assay type: functional, cell-based; details: PC-3; summary of the method: as §1
T2 sequence (whole entry): T1 sequence (whole entry) with W742C

LNCaP [3] = assay: Induction of apoptosis in human LNCAP cells assessed as PARP cleavage activation incubated for 24 hrs by Western blotting; assay type: functional, cell-based
Summary of the method: (§2)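 LNCaP cells in complete medium were exposed to DMSO or compound at 1, 2.5 and 5 μM for 24 h. Western blot measured AR, maspin, caspase-3 activation and PARP cleavage, with β-actin as loading control.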

LNCaP [4] = assay: Induction of apoptosis in human LNCAP cells assessed as caspase-3 activation incubated for 24 hrs by Western blotting; assay type: functional, cell-based; summary of the method: as §2
PC-3 = assay: Effect on in Maspin expression in human PC3 cells deficient in wild type androgen receptor at 5 uM by luciferase reporter gene assay; assay type: functional, cell-based
Summary of the method: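 PC-3 cells were transfected with maspin-luc, with or without cotransfected AR. Cells were exposed to DMSO vehicle or compound at 2.5 and 5 μM. Luciferase activity was measured in triplicate.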

[5] = biological target: T1, Androgen receptor (Homo sapiens); assay: Antagonist activity at androgen receptor in human LNCaP cells assessed as increase in Maspin expression incubated for 24 hrs in presence of DHT by RT-PCR

Activity [1]: inactive | Activity [2]: Active | Activity [5]: Dose-dependent effect
SMILES: Cc1coc2c1C(=O)C(=O)c1c-2ccc2c1CCCC2(C)C [TANSHINONE IIA]
Activity (LNCaP [3]): Dose-dependent effect | Activity (LNCaP [4]): Dose-dependent effect | Activity (PC-3): inactive
